{"source": "ChEMBL document CHEMBL1811814", "about": "“Synthesis and evaluation of indole, pyrazole, chromone and pyrimidine based conjugates for tumor growth inhibitory activities--development of highly efficacious cytotoxic agents” (Eur J Med Chem, 2010)", "format_in_all_cases": "functional", "key": {"[1]": {"tested_on": "M14", "test": "Growth inhibition of human M14 cells"}, "[2]": {"tested_on": "DU-145", "test": "Growth inhibition of human DU145 cells"}, "[3]": {"tested_on": "SF-295", "test": "Growth inhibition of human SF295 cells"}, "[4]": {"tested_on": "ACHN", "test": "Growth inhibition of human ACHN cells"}, "[5]": {"tested_on": "NCI-H460", "test": "Growth inhibition of human NCI-H460 cells assessed tumor cell growth at 10^-5 M", "set-up": "scale not given: the % may be the effect or the level left", "outline": "(§1)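 NCI 60-human-tumor-cell-line panel screen. Each compound was tested at a single concentration of 10^-5 M, and percent growth of tumor cells was recorded for each cell line. Growth inhibition was expressed from these percent-growth values.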"}, "[6]": {"tested_on": "SN12C", "test": "Growth inhibition of human SN12C cells assessed tumor cell growth at 10^-5 M", "set-up": "scale not given: the % may be the effect or the level left", "outline": "as §1"}, "[7]": {"tested_on": "CCRF-CEM", "test": "Growth inhibition of human CCRF-CEM cells"}, "[8]": {"tested_on": "MDA-MB-468", "test": "Growth inhibition of human MDA-MB-468 cells"}, "[9]": {"tested_on": "EKVX", "test": "Growth inhibition of human EKVX cells assessed tumor cell growth at 10^-5 M", "set-up": "scale not given: the % may be the effect or the level left", "outline": "as §1"}, "[10]": {"tested_on": "OVCAR-8", "test": "Growth inhibition of human OVCAR8 cells assessed tumor cell growth at 10^-5 M", "set-up": "scale not given: the % may be the effect or the level left", "outline": "as §1"}, "[11]": {"tested_on": "MDA-MB-468", "test": "Growth inhibition of human MDA-MB-468 cells assessed tumor cell growth at 10^-5 M", "set-up": "scale not given: the % may be the effect or the level left", "outline": "as §1"}, "[12]": {"tested_on": "SF-268", "test": "Growth inhibition of human SF268 cells assessed tumor cell growth at 10^-5 M", "set-up": "scale not given: the % may be the effect or the level left", "outline": "as §1"}, "[13]": {"tested_on": "MOLT-4", "test": "Growth inhibition of human MOLT4 cells"}, "[14]": {"tested_on": "IGROV-1", "test": "Growth inhibition of human IGROV1 cells assessed tumor cell growth at 10^-5 M", "set-up": "scale not given: the % may be the effect or the level left", "outline": "as §1"}, "[15]": {"tested_on": "UO-31", "test": "Growth inhibition of human UO31 cells"}, "[16]": {"tested_on": "SNB-75", "test": "Growth inhibition of human SNB75 cells assessed tumor cell growth at 10^-5 M", "set-up": "scale not given: the % may be the effect or the level left", "outline": "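Single-dose screen at 10^-5 M across the 60 human tumor cell line panel, run to NCI standards. The value is the percent growth of each cell line in the presence of compound. Compounds active at this dose moved on to five-concentration testing (10^-4 to 10^-8 M).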"}, "[17]": {"tested_on": "A498", "test": "Growth inhibition of human A498 cells"}, "[18]": {"tested_on": "SK-MEL-5", "test": "Growth inhibition of human SK-MEL-5 cells assessed tumor cell growth at 10^-5 M", "set-up": "scale not given: the % may be the effect or the level left", "outline": "as §1"}, "[19]": {"tested_on": "NCI/ADR-RES", "test": "Growth inhibition of human NCI/ADR-RES cells assessed tumor cell growth at 10^-5 M", "set-up": "scale not given: the % may be the effect or the level left", "outline": "as §1"}, "[20]": {"tested_on": "HOP-62", "test": "Growth inhibition of human HOP62 cells assessed tumor cell growth at 10^-5 M", "set-up": "scale not given: the % may be the effect or the level left", "outline": "as §1"}, "[21]": {"tested_on": "HL-60(TB)", "test": "Growth inhibition of human HL-60(TB) cells assessed tumor cell growth at 10^-5 M", "set-up": "scale not given: the % may be the effect or the level left", "outline": "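HL-60(TB), part of the 60-line panel, tested at a single concentration of 10^-5 M. The read-out is percent tumor cell growth relative to untreated growth.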"}, "[22]": {"tested_on": "NCI-H522", "test": "Growth inhibition of human NCI-H522 cells assessed tumor cell growth at 10^-5 M", "set-up": "scale not given: the % may be the effect or the level left", "outline": "as §1"}, "[23]": {"test": "Growth inhibition of human RPMI8266 cells"}, "[24]": {"tested_on": "CAKI-1", "test": "Growth inhibition of human Caki1 cells assessed tumor cell growth at 10^-5 M", "set-up": "scale not given: the % may be the effect or the level left", "outline": "as §1"}, "[25]": {"tested_on": "SW-620", "test": "Growth inhibition of human SW620 cells"}, "[26]": {"conditions": "read-out: LC50 (the source's name)"}}, "data": [{"smiles": "O=C1Nc2ccccc2/C1=C/c1cn(C(=O)c2c(Cl)cccc2Cl)c2ccccc12", "values": [{"measurement": "GI50", "setting": "[1]", "result": 2.3, "unit": "µM"}, {"measurement": "CC50", "setting": "[1]; [26]", "result": 33.8, "unit": "µM"}, {"measurement": "GI50", "setting": "[2]", "result": 2.7, "unit": "µM"}, {"measurement": "CC50", "setting": "[2]; [26]", "result": 46.7, "unit": "µM"}, {"measurement": "GI50", "setting": "[3]", "result": 2.2, "unit": "µM"}, {"measurement": "CC50", "setting": "[3]; [26]", "result": 66.1, "unit": "µM"}, {"measurement": "GI50", "setting": "[4]", "result": 3.1, "unit": "µM"}, {"measurement": "CC50", "setting": "[4]; [26]", "result": "> 100", "unit": "µM"}, {"measurement": "Activity", "setting": "[5]", "result": 71.1, "unit": "%"}, {"measurement": "Activity", "setting": "[6]", "result": 56, "unit": "%"}, {"measurement": "GI50", "setting": "[7]", "result": 0.34, "unit": "µM"}, {"measurement": "CC50", "setting": "[7]; [26]", "result": "> 100", "unit": "µM"}, {"measurement": "GI50", "setting": "[8]", "result": 4.4, "unit": "µM"}, {"measurement": "CC50", "setting": "[8]; [26]", "result": 69.1, "unit": "µM"}, {"measurement": "Activity", "setting": "[9]", "result": 81.4, "unit": "%"}, {"measurement": "Activity", "setting": "[10]", "result": 52.3, "unit": "%"}, {"measurement": "Activity", "setting": "[11]", "result": 32.6, "unit": "%"}, {"measurement": "Activity", "setting": "[12]", "result": 56.5, "unit": "%"}, {"measurement": "GI50", "setting": "[13]", "result": 2.8, "unit": "µM"}, {"measurement": "LC50", "setting": "[13]", "result": "> 100", "unit": "µM"}, {"measurement": "Activity", "setting": "[14]", "result": 25.7, "unit": "%"}, {"measurement": "GI50", "setting": "[15]", "result": 1.1, "unit": "µM"}, {"measurement": "CC50", "setting": "[15]; [26]", "result": 48.9, "unit": "µM"}, {"measurement": "Activity", "setting": "[16]", "result": 54.6, "unit": "%"}, {"measurement": "GI50", "setting": "[17]", "result": 1.2, "unit": "µM"}, {"measurement": "CC50", "setting": "[17]; [26]", "result": 21.8, "unit": "µM"}, {"measurement": "Activity", "setting": "[18]", "result": 63, "unit": "%"}, {"measurement": "Activity", "setting": "[19]", "result": 57.7, "unit": "%"}, {"measurement": "Activity", "setting": "[20]", "result": 88.7, "unit": "%"}, {"measurement": "Activity", "setting": "[21]", "result": 72.1, "unit": "%"}, {"measurement": "Activity", "setting": "[22]", "result": 55.3, "unit": "%"}, {"measurement": "GI50", "setting": "[23]", "result": 3.4, "unit": "µM"}, {"measurement": "CC50", "setting": "[23]; [26]", "result": "> 100", "unit": "µM"}, {"measurement": "Activity", "setting": "[24]", "result": 18.7, "unit": "%"}, {"measurement": "GI50", "setting": "[25]", "result": 2.9, "unit": "µM"}, {"measurement": "CC50", "setting": "[25]; [26]", "result": 52.4, "unit": "µM"}]}]}
